Measurements published in ChEMBL document CHEMBL1126803, “Stereospecific and selective 5-HT2 antagonism in a series of 5-substituted trans-1-piperazino-3-phenylindans” (J Med Chem, 1993).
Where “and” joins values, the source holds several entries; their conditions need not be identical. Equal values may be shown once.

Tests used:
Rattus norvegicus [1] = organism: Rattus norvegicus; assay: Tested for inhibition of pergolide-induced rotation in 6-OH-DA-lesioned rats after 2 hr; format: functional
Method in brief: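 Unilateral 6-OHDA-lesioned rats were given test drug sc 2 h before pergolide (0.05 µmol/kg, sc), which induces contralateral circling. Each dose's effect was expressed as percent of the mean of control sessions held 1 week before and 1 week after the test session in the same rat. At least four rats per dose; ED50 by log-probit analysis.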

[2] = target: Serotonin 2 (5-HT2) receptor (Rattus norvegicus, UniProt P30994+P08909+P14842); assay: Displacement of [3H]ketanserin from 5-hydroxytryptamine 2 receptor in rat cortical membranes; format: cell membranes, Membrane
Method in brief: (§1)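 Radioligand displacement from rat brain membranes: 3H-ketanserin on cortical membranes (5-HT2), 3H-prazosin on whole brain membranes (alpha1), 3H-spiperone on striatal membranes (D2). Two full concentration-effect curves per compound, each with five test drug concentrations in triplicate spanning three decades. IC50 estimated from curves on a log-concentration scale. Outliers beyond 3 times the sd-ratio were discarded after extra determinations.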

[3] = target: T1, Adrenergic receptor alpha-1 (Rattus norvegicus, UniProt P15823+P23944+P43140); assay: Displacement of [3H]prazosin from alpha-1 adrenoceptors in whole rat brain membranes; format: cell membranes; method in brief: as §1
T1 sequence (P15823 whole entry): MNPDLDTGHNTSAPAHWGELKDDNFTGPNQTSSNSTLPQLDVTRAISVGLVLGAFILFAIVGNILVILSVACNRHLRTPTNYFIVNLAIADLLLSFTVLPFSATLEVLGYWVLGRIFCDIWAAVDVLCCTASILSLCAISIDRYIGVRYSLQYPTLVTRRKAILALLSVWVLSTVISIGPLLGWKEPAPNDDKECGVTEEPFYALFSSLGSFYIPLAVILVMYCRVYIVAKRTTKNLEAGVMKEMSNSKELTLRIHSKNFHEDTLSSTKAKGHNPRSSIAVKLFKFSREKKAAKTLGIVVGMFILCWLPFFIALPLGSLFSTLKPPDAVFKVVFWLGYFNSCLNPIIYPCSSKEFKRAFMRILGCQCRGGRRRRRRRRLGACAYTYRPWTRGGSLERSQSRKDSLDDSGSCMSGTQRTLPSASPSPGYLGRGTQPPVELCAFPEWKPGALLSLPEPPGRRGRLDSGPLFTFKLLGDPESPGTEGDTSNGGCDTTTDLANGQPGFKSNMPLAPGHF
T1 sequence (P23944 whole entry): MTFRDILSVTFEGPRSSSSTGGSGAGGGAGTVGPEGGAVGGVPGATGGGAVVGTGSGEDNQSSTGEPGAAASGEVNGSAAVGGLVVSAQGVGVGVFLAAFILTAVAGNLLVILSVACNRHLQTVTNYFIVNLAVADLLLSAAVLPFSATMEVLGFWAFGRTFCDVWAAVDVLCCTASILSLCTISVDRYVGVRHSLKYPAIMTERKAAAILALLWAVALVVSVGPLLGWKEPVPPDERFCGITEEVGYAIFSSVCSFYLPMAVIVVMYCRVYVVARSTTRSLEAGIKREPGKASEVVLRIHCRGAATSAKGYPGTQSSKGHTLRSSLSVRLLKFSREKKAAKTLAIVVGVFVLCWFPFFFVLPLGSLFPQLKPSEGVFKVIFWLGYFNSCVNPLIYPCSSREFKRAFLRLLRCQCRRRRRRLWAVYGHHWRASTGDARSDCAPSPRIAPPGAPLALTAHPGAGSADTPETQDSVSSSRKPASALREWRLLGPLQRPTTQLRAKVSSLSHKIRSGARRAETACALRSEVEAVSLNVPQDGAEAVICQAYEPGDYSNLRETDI
T1 sequence (P43140 whole entry): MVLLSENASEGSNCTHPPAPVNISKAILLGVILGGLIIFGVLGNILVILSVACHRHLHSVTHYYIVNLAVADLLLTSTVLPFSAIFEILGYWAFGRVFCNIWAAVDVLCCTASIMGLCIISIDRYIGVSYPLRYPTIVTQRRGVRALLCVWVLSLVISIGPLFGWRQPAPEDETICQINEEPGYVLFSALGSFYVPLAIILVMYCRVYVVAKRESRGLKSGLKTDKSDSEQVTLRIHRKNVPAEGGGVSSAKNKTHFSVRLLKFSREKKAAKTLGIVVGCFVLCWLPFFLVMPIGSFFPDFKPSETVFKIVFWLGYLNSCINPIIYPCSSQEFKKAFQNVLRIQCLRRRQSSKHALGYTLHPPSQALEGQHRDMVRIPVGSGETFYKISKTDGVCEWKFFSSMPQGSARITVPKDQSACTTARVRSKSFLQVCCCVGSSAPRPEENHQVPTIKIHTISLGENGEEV

D(2) dopamine receptor = D(2) dopamine receptor (Rattus norvegicus, UniProt P61169); assay: Displacement of [3H]spiperone from dopamine D2 receptors in rat striatal membranes; format: cell membranes, Membrane; method in brief: as §1
Rattus norvegicus [4] = organism: Rattus norvegicus; assay: Inhibition of quipazine-induced head twitches in rats after 2 hrs of pretreatment; format: functional
Method in brief: (§2)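 Test drug was given sc or po to rats 2 or 24 h before quipazine (15 µmol/kg, sc). Head twitches were counted 30-40 min after quipazine, at least four animals per dose. Counts were expressed as percent of a quipazine-only control group.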

Rattus norvegicus [5] = organism: Rattus norvegicus; assay: Tested for inhibition of quipazine-induced head twitches after 24 hours of pretreatment; format: functional; method in brief: as §2
Rattus norvegicus [6] = organism: Rattus norvegicus; assay: Tested for inhibition of quipazine-induced head twitches in rats after 2 hours of pretreatment; format: functional; method in brief: as §2
Rattus norvegicus [7] = organism: Rattus norvegicus; assay: Tested for inhibition of quipazine-induced head twitches in rats after 24 hours of pretreatment; format: functional; method in brief: as §2
Rattus norvegicus [8] = organism: Rattus norvegicus; assay: Tested for inhibition of dopamine uptake in rat brain membranes; format: functional, Membrane
Rattus norvegicus [9] = organism: Rattus norvegicus; assay: Tested for inhibition of norepinephrine uptake in rat brain membranes; format: functional, Membrane
[10] = Rattus norvegicus, read-out: ED50

Sequence of D(2) dopamine receptor (P61169 whole entry): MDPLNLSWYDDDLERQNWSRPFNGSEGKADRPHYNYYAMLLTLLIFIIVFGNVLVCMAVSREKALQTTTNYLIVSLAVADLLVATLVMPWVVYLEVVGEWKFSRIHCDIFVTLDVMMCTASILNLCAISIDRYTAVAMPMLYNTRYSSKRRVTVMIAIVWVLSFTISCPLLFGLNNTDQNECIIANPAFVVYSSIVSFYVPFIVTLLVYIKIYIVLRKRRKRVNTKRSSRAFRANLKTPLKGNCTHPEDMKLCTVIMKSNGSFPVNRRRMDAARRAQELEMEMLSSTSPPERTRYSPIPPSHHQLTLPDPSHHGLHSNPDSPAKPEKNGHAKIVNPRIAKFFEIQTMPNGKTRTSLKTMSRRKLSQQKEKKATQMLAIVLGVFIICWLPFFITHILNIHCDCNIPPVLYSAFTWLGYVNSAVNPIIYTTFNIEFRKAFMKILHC

Structure (SMILES)	ED50 (Rattus norvegicus [1]) [µmol/kg]	IC50 [2] [µM]	IC50 [3] [µM]	IC50 (D(2) dopamine receptor) [µM]	ED50 (Rattus norvegicus [4]; [10]) [µmol/kg]	ED50 (Rattus norvegicus [5]) [µmol/kg]	ED50 (Rattus norvegicus [4])	ED50 (Rattus norvegicus [6]) [µmol/kg]	ED50 (Rattus norvegicus [7]) [µmol/kg]	IC50 (Rattus norvegicus [8]) [µM]	IC50 (Rattus norvegicus [9]) [µM]
Cc1nc2sccn2c(=O)c1CCN1CCC(=C(c2ccc(F)cc2)c2ccc(F)cc2)CC1 [RITANSERIN]	> 21										
Cl.Cl.Fc1ccc(C2CC(N3CCN(CCN4CCCNC4=S)CC3)c3ccc(F)cc32)cc1 (single isomer, unassigned; (+))	> 37	0.00095	0.043	0.14	0.017	0.011					
O=C(O)/C=C\C(=O)O.O=C(O)/C=C\C(=O)O.O=C1NCCCN1CCN1CCN(C2CC(c3ccc(F)cc3)c3cc(F)ccc32)CC1 (single isomer, unassigned; (+))	> 15	0.0011	0.041	0.28			0.029 µM/kg and 0.07 µM/kg				
O=C1NCCN1CCN1CCN([C@@H]2C[C@@H](c3ccc(F)cc3)c3ccccc32)CC1 [IRINDALONE]	7.4		0.0026		0.58	0.75					
Fc1ccc(C2CC(N3CCN(CCN4CCN=C4S)CC3)c3ccc(F)cc32)cc1.O=C(O)/C=C\C(=O)O.O=C(O)/C=C\C(=O)O (stereo unspecified)	> 15	0.0015	0.11	0.23	0.12	0.62					
Fc1ccc(C2CC(N3CCN(CCN4CCNC4=S)CC3)c3ccc(Cl)cc32)cc1.O=C(O)/C=C\C(=O)O (stereo unspecified)	> 14	0.0015	0.052					0.077	1.4		
Cl.Cl.Fc1ccc(C2CC(N3CCN(CCN4CCCNC4=S)CC3)c3ccc(Cl)cc32)cc1 (stereo in doubt; (-)-39)	> 18	0.00075	0.067	0.033	0.041	0.021					
CC(C)N1CCN(CCN2CCN(C3CC(c4ccc(F)cc4)c4cc(Cl)ccc43)CC2)C1=O.O=C(O)/C=C\C(=O)O.O=C(O)/C=C\C(=O)O (single isomer, unassigned; (-))	> 14	0.0011	0.21	0.2						1.9	2.9
O=C(O)/C=C\C(=O)O.O=C(O)/C=C\C(=O)O.O=C1NCCCN1CCN1CCN(C2CC(c3ccc(F)cc3)c3cc(Cl)ccc32)CC1 (single isomer, unassigned; (-))	> 15	0.0013	0.062	0.094	0.11				0.072		
Fc1ccc(C2CC(N3CCN(CCN4CCCN=C4S)CC3)c3ccc(F)cc32)cc1.O=C(O)/C=C\C(=O)O.O=C(O)/C=C\C(=O)O (stereo unspecified)		0.0017	0.11	0.22	0.039						
OCCN1CCN(C2CC(c3ccc(F)cc3)c3c(Cl)cccc32)CC1 (stereo unspecified)		0.04	0.03	0.22	0.82						
Cc1nc2sccn2c(=O)c1CCN1CCN(C2CC(c3ccc(F)cc3)c3cc(Cl)ccc32)CC1.O=C(O)/C=C\C(=O)O.O=C(O)/C=C\C(=O)O (stereo unspecified)		0.019	0.024	0.065	1.9						
Cc1ccc2c(c1)C(c1ccc(F)cc1)CC2N1CCN(CCN2CCN(C(C)C)C2=O)CC1.O=C(O)/C=C\C(=O)O.O=C(O)/C=C\C(=O)O (stereo unspecified)		0.003	0.12	0.45	0.2						
CC(C)N1CCN(CCN2CCN(C3CC(c4ccc(F)cc4)c4cc(Cl)ccc43)CC2)C1=O.O=C(O)/C=C\C(=O)O.O=C(O)/C=C\C(=O)O (stereo in doubt; (+)-20)		0.075	0.34	1.3			>7 µM/kg			0.07	0.05
OCCN1CCN(C2CC(c3ccc(F)cc3)c3cc(F)ccc32)CC1 (stereo unspecified)		0.021	0.15	1.1			0.35 µM/kg				
